KCC2 mod: KCC2 cotransporter modulators, thallium flux, primary screen, cell-based, HEK293 KCC2, FluoZin-2 fluorescence, MLSMR; KCC2 cells, thallium flux FluoZin-2 fluorescence; B-score of Tl+ flux slope (higher = more flux/activation; lower = inhibition) at 10 µM; Solute carrier family 12 member 5 (Homo sapiens), Q9H2X9; AID 1456, 2008; actives 2.2% (n = 190,000);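 active means thallium flux slope and its plate-corrected score both differing from the plate sample mean at a set confidence after two filtering rounds, in either direction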;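 further: slope of fluorescence scaled to starting intensity during 10 to 20 s after thallium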
hERG rescue: hERG rescue from dofetilide block, primary screen, cell-based, CHO-hERG, FluxOR thallium flux, dofetilide IC70; Voltage-gated inwardly rectifying potassium channel KCNH2 (Homo sapiens), Q12809; dofetilide IC70 present; activation (rescue from dofetilide block), less the hit threshold, % at 10 µM; actives 0.51% (n = 310,000);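 active means activation above the mean of controls blocked by dofetilide plus 5 SD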;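 further: thallium influx through hERG after potassium depolarization seen as dye fluorescence rise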
KCNQ1 act: potentiators or activators of KCNQ1 channel, primary screen, cell-based, thallium flux, high-throughput; B-score at 10 µM; AID 2648, 2010; CHO-K1 KCNQ1, thallium flux FluxOR fluorescence; active compounds read high; Potassium voltage-gated channel subfamily KQT member 1 (Homo sapiens), P51787; actives 0.35% (n = 310,000);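 active means fluorescence ratio B-score, a plate-corrected score, at least three library SD, with initial intensity B-score within 5 SD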
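Material: CHO-K1 cells stably expressing KCNQ1. Medium: assay buffer for compound exposure, DMSO matched across wells. Reagent: K+/Tl+ depolarizing stimulus. Compound dosing: single-concentration screen. Times: 37 °C overnight plating, 90-min dark dye load, 20-min compound pretreatment. Technique: FluxOR Tl+ flux fluorescence.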
KCNQ1 inh: inhibitors of human KCNQ1 channel, primary screen, cell-based, thallium flux, high-throughput; Potassium voltage-gated channel subfamily KQT member 1 (Homo sapiens), P51787; CHO-K1 KCNQ1, FluxOR thallium flux fluorescence; active compounds read high; B-score at 10 µM; actives 1.3% (n = 310,000); AID 2642, 2010;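 active means compounds whose thallium flux B-score, printed positive for inhibition, exceeds three library SD while starting fluorescence stays within three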;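 further: channel opened by potassium depolarization with thallium stimulus after 20 min compound exposure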
KCNK9 block: KCNK9 potassium channel inhibitors, primary screen, HEK293 cells, thallium flux; B-score at 10 µM; FluxOR thallium flux fluorescence; active compounds read low; actives 1.2% (n = 310,000);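 active means ratio B-score over 3 SD below the library mean, with starting fluorescence within 5 SD of its mean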;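 further: negative B-score means less thallium flux so channel inhibition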
Target sequence (Q9NPC2 whole entry, looked up): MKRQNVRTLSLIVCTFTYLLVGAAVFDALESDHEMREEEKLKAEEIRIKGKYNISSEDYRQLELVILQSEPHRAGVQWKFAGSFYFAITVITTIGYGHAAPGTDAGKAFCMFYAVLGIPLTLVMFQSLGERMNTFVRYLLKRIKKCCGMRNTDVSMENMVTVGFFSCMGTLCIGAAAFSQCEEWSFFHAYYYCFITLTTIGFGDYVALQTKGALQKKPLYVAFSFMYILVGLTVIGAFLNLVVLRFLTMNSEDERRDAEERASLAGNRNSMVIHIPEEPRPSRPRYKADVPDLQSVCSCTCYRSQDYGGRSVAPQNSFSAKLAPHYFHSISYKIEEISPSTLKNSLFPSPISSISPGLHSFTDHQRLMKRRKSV
KCNK3 block: human KCNK3 channel inhibitors, primary screen, CHO cells, FluxOR thallium flux, B-score. B-score at 10 µM. actives 0.84% (n = 340,000). AID 602410, 2012. Potassium channel subfamily K member 3 (Homo sapiens), O14649. FluxOR fluorescence; active compounds read low;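 active means B-score under library mean minus 4 SD, starting fluorescence ratio at most library mean plus 5 SD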;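 further: more negative B-score means stronger inhibition of thallium flux through KCNK3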
Active calls of the source: *; i = inactive; . = not tested or not shown. Shown are actives, neighbours in structure and some others; about 4.1% of the full set was active somewhere.

SMILES	KCC2 mod	hERG rescue	KCNQ1 act	KCNQ1 inh	KCNK9 block	KCNK3 block
Cc1c(C(=O)N2CCC(Cc3ccccc3)CC2)cccc1[N+](=O)[O-]	-2.3	-9	i	i	i	i
COc1cc(/C=C2\SC(c3ccccc3)=NC2=O)cc(Cl)c1O	-2.1	-8	i	i	i	-10*
COC(=O)[C@]1(C)N[C@H](CN(C)C(=O)c2ccccc2)[C@@H]2C(=O)N(Cc3ccccc3)C(=O)[C@@H]21	.	.	.	.	.	i
S=C1Nc2ccccc2Sc2ccc(Cl)cc21	16*	-6	i	i	i	i
COc1ccc(C(C)NC(=S)NC2CCCC2)cc1OC (stereo not given)	0.57	-8	i	i	i	i
O=C(O)c1ccc(N2C(=O)CC(N3CCN(c4ccc(Cl)cc4)CC3)C2=O)cc1 (stereo not given)	.	0	i	i	i	i
CCOC(=O)CNC1CC(=O)N(c2cccc(Cl)c2)C1=O (stereo not given)	-1.4	5.3*	i	i	i	i
CC(C)(C)c1cc(CP(=O)(c2ccccc2)c2ccccc2)cc(C(C)(C)C)c1O	.	-7	i	6*	i	i
Cc1ccccc1NC(=O)CN1C(=O)S/C(=C\c2ccc(-c3cccc(C(=O)O)c3C)o2)C1=O	-0.64	11*	i	i	i	i
COc1ccc(-c2nn(-c3ccccc3)cc2/C=N/NC(=O)c2ccc(Br)o2)cc1	1.7	-14	i	11*	-6.7*	-9.6*
[O-][n+]1c2c(c3c4non(O)c4ccc31)CCCC2	-1	-20	i	6*	i	i
Cc1ccc2oc(=O)c3cc(C(=O)N4CCN(C(=O)c5ccco5)CC4)sc3c2c1	-2.5*	-10	i	i	i	.
CCCc1nc2ccc(NC(=O)c3cccs3)cc2c(=O)n1Cc1ccccc1Cl	-0.12	-6	i	i	-6.8*	i
CCOc1ccccc1N1CCN(Cc2cccc(OC)c2OC)CC1	-0.24	-16	i	6*	i	i
O=C(Cn1cc(COc2c(F)c(F)c(Br)c(F)c2F)nn1)c1ccc(O)cc1	.	.	.	.	.	i
COc1ccc(C2c3ccc4ccccc4c3Oc3ncn(CCCO)c(=N)c32)cc1OC (stereo not given)	1.1	-12	9*	i	i	i
COC(=O)C1CCN(C(=O)c2cc(-c3ccco3)nc3ccccc23)CC1	.	.	.	.	.	i
CCN(CC(=O)Nc1ccccc1C(F)(F)F)C(=O)c1ccccc1Cc1ccccc1	.	-15	i	i	i	i
Cc1cc(=O)oc2cc(NC(=O)C(CCCN=C(N)N)NC(=O)OCc3ccccc3)ccc12 (stereo not given)	.	-8	i	i	i	i
Cc1noc(C)c1S(=O)(=O)NCc1cccc(Cl)c1	.	.	.	.	.	-11*
CCc1ccc(/C=N/NC(=O)c2cc(-c3ccccc3OC)nc3ccccc23)s1	1	-10	i	6*	i	i
Nc1c(C2CCCCC2)c(=O)on1C(=O)c1ccccc1	.	.	.	.	.	i
COc1ccc(OCCNC(=O)/C=C/c2ccc([N+](=O)[O-])cc2)cc1	-0.36	-6	i	i	i	i
O=c1ccc(Cl)nn1-c1ccccc1	.	-6	i	i	i	i
COc1ccc(OCC(=O)NC(=S)Nc2ccc(N3CCOCC3)c(Cl)c2)cc1	36*	-9	13*	i	i	i
SMILES	KCC2 mod	hERG rescue	KCNQ1 act	KCNQ1 inh	KCNK9 block	KCNK3 block
Clc1ccccc1-c1nnc(-c2ccc3c(c2)OCO3)o1	-2.3	-8	i	i	-6.9*	i
CN(Cc1ccccc1F)C(=O)c1ccc(NC(=O)CC2SC(N3CCCCC3)=NC2=O)cc1 (stereo not given)	.	.	.	.	.	i
CC1Cc2ccccc2N1C(=S)NC(=O)C1(C)CC1(Cl)Cl (stereo not given)	93*	28*	37*	i	i	i
CCN1CCSc2ccc(C(=O)NCc3cccc(F)c3)cc21	.	-11	i	i	i	i
CCOc1cc(C2NN=C(c3ccc(C)cc3)S2)ccc1O (stereo not given)	41*	.	.	.	.	i
O=C(CSc1nc2nc(-c3cccs3)cc(C(F)(F)F)c2c(=O)[nH]1)Nc1ccc(F)c(F)c1	-1.9	-15	i	7*	i	i
FC(F)(F)c1ccccc1NC(=S)Nc1ccccc1	.	-4	i	i	i	i
NS(=O)(=O)c1ccc(CCNC(=O)c2ccc3c(=O)n4c(nc3c2)CCCCC4)cc1	.	.	.	.	.	i
c1ccc(OCCOc2ncnc3ccccc23)cc1	-0.58	-11	i	i	i	i
CCc1ccc(OCc2n[nH]c(=S)n2C(C)CCCC(C)C)cc1 (stereo not given)	1.4	-1	i	i	i	i
COc1cccc(C=NCC(C)N=Cc2cccc(OC)c2O)c1O (stereo not given)	-0.41	5.2*	i	i	i	i
Cc1ccccc1C(=O)Nc1nc(=S)ss1	11*	20*	9*	i	i	i
CCOc1ccccc1C(=O)Nc1cc(C)ccc1NC(=O)c1ccco1	.	-10	i	i	i	i
Cc1csc(NC(=O)c2ccccc2)n1	.	-8	i	i	i	i
CC(C)(C)C(=O)O/N=C1\CCS(=O)(=O)c2sccc21	-0.42	-4	i	i	i	i
O=S(=O)(Nc1ccc(N2CCCCC2)cc1)c1cccs1	-0.65	-8	i	i	i	i
Cc1ccc(C#CC[N+]2(CC#Cc3ccc(C)cc3)CCCCC2)cc1	-0.48	-30	i	12*	i	i
CC(C)Oc1cccc(C(=O)NC(=S)Nc2cccnc2)c1	4.1	-4	i	i	i	i
CCCCCC[N+](C)(C)CC/C=C1/c2ccccc2Sc2ccc(Cl)cc21	0.04	-17	i	i	-8*	i

Screening results deposited in PubChem by several laboratories.
